Assay results collected from several papers.
Compare with care: the assays were run in different laboratories.
Fibroblast growth factor 14: Fibroblast growth factor 14 (Homo sapiens, UniProt Q92915)
HTR1A: 5-hydroxytryptamine receptor 1A (HTR1A, Homo sapiens, UniProt P08908)
RIOK2: Serine/threonine-protein kinase RIO2 (RIOK2, Homo sapiens, UniProt Q9BVS4)

`CC(=O)Nc1ccc(S(=O)(=O)N2CCN(CC(O)COc3ccc4ccccc4c3)CC2)cc1` (stereo not shown) has a kon of 4290 M⁻¹ s⁻¹ (Fibroblast growth factor 14; binding, SPR).
For `C1=C/COCc2cc(ccc2OCCN2CCCC2)Nc2nccc(n2)-c2cccc(c2)COC/1`, the remaining binding was 53% (Death-associated protein kinase 3 (DAPK3, Homo sapiens, UniProt O43293); binding; 0.1 µM).
The inhibition of `CN(C)CCOC(=O)COc1ccc(Cl)cc1` is reported as -5.33% (HTR1A; ligand displacement, radioligand; 1 µM, cell membranes).
The activity vs control of `CC(=O)ON=C1C=CC(=C(C#N)c2ccccc2)C=C1` is reported as 77% (Casein kinase I isoform epsilon (CSNK1E, Homo sapiens, UniProt P49674); enzyme activity, inhibitor, ADP detection; 2 µM).
With `Cc1cc(F)cc2c(CCC(=O)N[C@@H]3C(=O)NC[C@H]3O)c(-c3ccc(F)cc3)[nH]c12` the inhibition was -8% (HTR1A; cell-free assay; 10 µM).
`O=C(CN(Cc1ccccc1)S(=O)(=O)c1ccc(F)cc1)Nc1cccc(Cl)c1Cl` gave a ΔTm of 1 °C (Fibroblast growth factor 14; thermal stability; 25 µM).
`COc1ccc2oc(-c3ccc4nc(N)oc4c3)c/c(=N\c3ccccc3NC(=O)CCN)c2c1` has a remaining binding of 101% (Phosphatidylinositol 4-phosphate 3-kinase C2 domain-containing subunit alpha (PIK3C2A, Homo sapiens, UniProt O00443); binding; 1 µM).
The kon of `Cc1cccc(NC(=O)Cn2cc(CO)c3ccccc32)c1` is reported as 8900 M⁻¹ s⁻¹ (Fibroblast growth factor 14; binding, SPR).
With `C#Cc1cnc(Nc2ccnc(CO)c2)nc1Nc1ccccc1S(C)(=O)=NC#N` (stereo not shown) the remaining signal was 100% (RIOK2; cell-free assay; 1 µM).
For `N#Cc1ccc(NC(=O)Nc2ccccc2)cc1`, the remaining binding was 68% (RIOK2; cell-free assay, competition with immobilised ligand; 25 µM).
With `NC/C(=C\F)COc1cccc(Cn2c(=S)[nH]c(=O)c3[nH]cnc32)c1` the inhibition was < 50% (Glucocorticoid receptor (NR3C1, Homo sapiens, UniProt P04150); ligand displacement, radioligand; 10 µM).
`CCN1/C(=C/C(C)=O)Sc2ccc(F)cc21` has an inhibition of 1.73% (HTR1A; ligand displacement, radioligand; 10 µM).
`CCCCC(=O)Nc1ccc(-c2ccc3ncn(CCC)c(=O)c3c2)cn1` gave a remaining binding of 94% (Mitogen-activated protein kinase kinase kinase 13 (MAP3K13, Homo sapiens, UniProt O43283); binding, competition with immobilised ligand; 0.5 µM).
